Assay [1] addresses T1, PhENR (Pyrococcus horikoshii, UniProt O58586). Description: Biocatalytic transformations with PhENR. The assay is classed as biochemical. Conditions: for acceptance as substrate: substrate scope. The method, boiled down:
(§1)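 Substrate (10 mM) was reduced with NADH or NADPH (15 mM) and enzyme in 50 mM buffer. The initial aerobic screen used Tris-HCl at pH 7, 8 or 9. Optimised anaerobic runs used degassed buffer under an Ar flush: 50 mM phosphate for TtENR, 50 mM Tris-HCl for PhENR, both pH 7, with NADPH. Mixtures were shaken 24 h at 30 °C, 120 r.p.m., then EtOAc-extracted. Conversion was read by achiral GC, e.e. by chiral GC or HPLC. One substrate was given in DMF (1% final).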

The target in assay [2] is T2, TtENR (Thermus thermophilus, UniProt P83818).
T2 sequence (P83818 1-178): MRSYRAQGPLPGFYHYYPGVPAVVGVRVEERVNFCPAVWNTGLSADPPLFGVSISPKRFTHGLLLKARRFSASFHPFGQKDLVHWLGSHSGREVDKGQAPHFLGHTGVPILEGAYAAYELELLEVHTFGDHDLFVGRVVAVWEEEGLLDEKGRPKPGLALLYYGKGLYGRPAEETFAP
Briefly: Biocatalytic transformations with TtENR. Format: biochemical. Conditions: for acceptance as substrate: substrate scope, Table 1. The essentials:
as §1

The target in assay [3] is T2, TtENR. Briefly: Stopped-flow reductive half reaction of TtENR. Particulars: monophasic, 37 °C, 100 mM Tris-HCl pH 7.4. Format: biochemical. The essentials: (§2)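 Anoxic stopped-flow at 37 °C in a glove box, single-mixing mode. Enzyme was mixed with NADPH or NADH at 0.4–10.0 mM in 100 mM Tris-HCl pH 7.4, with nitrogen-flushed buffers. Flavin reduction was monitored as A458 change with a diode-array detector.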

Assay [4] addresses T1, PhENR. Description: UV-visible difference titration of ligands with PhENR. The assay is classed as binding. The method, boiled down: (§3)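 UV–visible difference titrations at 25 °C in tandem cuvettes. Putative ligand (enones, enals, a quinone or a hydroxybenzaldehyde) was added both to enzyme solution in the sample cell and to 50 mM Tris-HCl pH 7.5 buffer in the reference cell. Spectral changes were followed as a function of ligand concentration.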

Assay [5] deals with T2, TtENR. Description: UV-visible difference titration of ligands with TtENR. The assay is classed as binding. The method, boiled down:
as §3

In assay [6] the target is yeast OYE. Particulars: read-out: dissociation constant (Kd); cited from earlier work.
Assay [7] deals with yeast OYE. Conditions: cited from earlier work; for rate of reduction of the flavin cofactor: biphasic kinetics.
Assay [8] concerns the target T1, PhENR. Description: Stopped-flow reductive half reaction of PhENR. Format: biochemical. Conditions: monophasic, 37 °C, 100 mM Tris-HCl pH 7.4. The method, boiled down: as §2
The target of assay [9] is T2, TtENR. Briefly: Steady-state turnover. Format: biochemical. Particulars: NADPH and dioxygen as substrates, 50 mM potassium phosphate pH 7.0, 75 °C.
Assay [10] deals with T2, TtENR. Briefly: Stopped-flow reoxidation of reduced TtENR. Format: biochemical. Particulars: air-saturated buffer. The essentials:
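Enzyme in 50 mM potassium phosphate pH 7.0 was reduced anoxically with sodium dithionite, and excess dithionite was removed on a desalting column inside a glove box. Reduced enzyme was mixed in single-mixing stopped-flow at 37 °C with substrate at various concentrations or with air-saturated buffer. FMN reoxidation was followed at A458 by diode array. Curves were fitted with a two-exponential function.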

The values that follow come from PMC4083419 (Nature Communications, 2014).

Structures are written as SMILES. Like-named read-outs stand apart in the source and are kept apart here.

T1 sequence (O58586 whole entry): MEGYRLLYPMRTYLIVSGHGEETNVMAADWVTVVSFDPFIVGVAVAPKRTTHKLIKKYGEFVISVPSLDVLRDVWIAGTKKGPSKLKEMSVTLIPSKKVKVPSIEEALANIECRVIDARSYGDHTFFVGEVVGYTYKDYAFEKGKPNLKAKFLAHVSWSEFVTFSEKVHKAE

Regarding `CC1=CC(=O)CC(C)(C)C1=O` [Compound 2a, 2,6,6-trimethylcyclohex-2-ene-1,4-dione], the “stereopreference compared with typical OYEs” value on PhENR [1] and at TtENR [2] was “inverted stereopreference” in each case. Further, the acceptance as substrate entry on PhENR [1] (Table 1) and at TtENR [2] was “good substrates” each time.

For the molecule `NC(=O)C1=CN([C@@H]2O[C@H](COP(=O)(O)OP(=O)(O)OC[C@H]3O[C@@H](n4cnc5c(N)ncnc54)[C@H](O)[C@@H]3O)[C@@H](O)[C@H]2O)C=CC1` [NADH], the “reductive rate (kred)” value on TtENR [3] came to 0.25 s⁻¹.

As a reminder, the Kd is the constant that tells how readily two partners part at equilibrium. In the case of `O=C1C=CC(=O)C=C1` [1,4-benzoquinone], the figures for the Kd on PhENR [4] and at TtENR [5] were 1800 µM and 580 µM, respectively.

Take `O=C1C=CCCC1` [Compound 1a, 2-Cyclohexen-1-one]: the acceptance as substrate result on PhENR [1] (Table 1) and at TtENR [2] was “accepted but at lower conversion rates” throughout. Also, the figures for the dissociation constant (Kd) at PhENR [4], at yeast OYE [6] and at TtENR [5] were 76000 µM, 32 µM and 40000 µM, respectively. The oxidative rate kox in the assay with yeast OYE [7] was 102 s⁻¹.

For orientation: Km means the substrate concentration at which the rate is half of its maximum. With `NC(=O)C1=CN([C@@H]2O[C@H](COP(=O)(O)OP(=O)(O)OC[C@H]3O[C@@H](n4cnc5c(N)ncnc54)[C@H](OP(=O)(O)O)[C@@H]3O)[C@@H](O)[C@H]2O)C=CC1` [NADPH], the results for the “reductive rate (kred)” value on TtENR [3] and on PhENR [8] were 0.15 s⁻¹ and 0.06 s⁻¹, respectively. The turnover rate kcat at TtENR [9] stood at 0.36 s⁻¹. Moreover, the Michaelis-Menten constant (Km) at TtENR [9] (read-out: KM(NADPH)) was found to be 50 µM. For the same molecule, the “rate of reduction of the flavin cofactor” value was 1.18 s⁻¹ in the assay on yeast OYE [7] (first printed rate) and 0.3 s⁻¹ in the assay on yeast OYE [7] (second printed rate).

Turning to `O=O` [dioxygen], the “kox, reoxidation of the cofactor” value on TtENR [10] turned out to be 57 s⁻¹.

`O=Cc1ccc(O)cc1` [pHB, p-hydroxybenzaldehyde]: the values for the dissociation constant Kd on PhENR [4] and on TtENR [5] were 36 µM and 25 µM, respectively.

With `CC1CC(=O)N(c2ccccc2)C1=O` (racemic) [Compound 5b, rac-N-phenyl-2-methylsuccinimide], the “stereopreference compared with typical OYEs” value at PhENR [1] and on TtENR [2] was “inverted stereopreference” each time. Further, the acceptance as substrate entry on PhENR [1] (Table 1) and on TtENR [2] was “good substrates” in each case.

For `CC(C)=CCCC(C)=CC=O` (mixture of isomers) [Compound 4a, citral], the acceptance as substrate result on PhENR [1] (Table 1) and at TtENR [2] was “good substrates” throughout.

On to `CC/C=C(\C)C=O` [Compound 3a, (E)-2-methylpent-2-enal], for which, at PhENR [1] (Table 1), the conversion result is recorded as “full conversion”. The acceptance as substrate result at PhENR [1] (Table 1) and on TtENR [2] was “good substrates” each time.
